Reference: ChEMBL document CHEMBL2163200, “Synthesis, biological evaluation, and structure-activity relationships of novel substituted N-phenyl ureidobenzenesulfonate derivatives blocking cell cycle progression in S-phase and inducing DNA double-strand breaks” (J Med Chem, 2012)
pIC50: −log10 of the molar value. The source made the active and inactive calls. The calls are words filed in the database; no cut-off is given here.

Legend:
Jurkat [1] = experiment: Cell cycle arrest in human Jurkat E6-1 cells assessed as accumulation at S phase at 28 uM after 24 hrs by FACS flow cytometry; assay type: functional
Summary of the method: (§1)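 Jurkat E6 T-lymphoblasts in RPMI 1640 with 10% FBS, 37 °C, 5% CO2. […] Chicken red blood cells were added as internal standard. Cells were fixed in ice-cold EtOH and stained with 1 μg/mL DAPI on ice for 1 h before flow cytometry of phase distribution. Vehicle control was 0.5% DMSO.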

Jurkat [2] = experiment: Cell cycle arrest in human Jurkat E6-1 cells assessed as accumulation at G2/M phase at 28 uM after 24 hrs by FACS flow cytometry; assay type: functional
Summary of the method: (§2)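 Jurkat E6 cells grown in RPMI 1640 with 10% FBS at 37 °C, 5% CO2. Compounds were serially diluted in medium starting 50% above the M21 IC50. 4.0 × 10^5 cells were exposed for 24 h, then washed and spiked with chicken red blood cells as internal standard. Cells were fixed in ice-cold ethanol, stained with 1 μg/mL DAPI on ice for 1 h, and phase distribution was read by flow cytometry. The control was 0.5% DMSO.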

HT-29 = experiment: Cytotoxicity against human HT-29 cells after 48 hrs by SRB assay; assay type: functional, cell-based; details: HT-29, 48 h
Summary of the method: (§3)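 NCI sulforhodamine B protocol. Cells were grown in high-glucose DMEM with 5% FBS and seeded per well at 4 × 10^3 (HT-29), 3.5 × 10^3 (M21) or 3 × 10^3 (MCF-7), then allowed 24 h to attach. Serial dilutions from 200 μM to 780 nM final were applied in DMSO <0.5% for 48 h. Cells were fixed with cold TCA (10% final) and stained with SRB, with absorbance read at 530–568 nm. Growth inhibition was computed against day-0 plates, giving the 50% inhibitory concentration. At least two experiments in triplicate, CV <10%.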

M21 [3] = experiment: Cytotoxicity against human M21 cells after 48 hrs by SRB assay; assay type: functional, cell-based; details: M21, 48 h; summary of the method: as §3
MCF7 = experiment: Cytotoxicity against human MCF7 cells after 48 hrs by SRB assay; assay type: functional, cell-based; details: MCF7, 48 h; summary of the method: as §3
Jurkat [4] = experiment: Cell cycle arrest in human Jurkat E6-1 cells assessed as accumulation at G0/G1 phase at 28 uM after 24 hrs by FACS flow cytometry; assay type: functional
Summary of the method: (§4)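 Jurkat E6 cells cultured in RPMI 1640 with 10% FBS at 37 °C, 5% CO2. Compounds serially diluted in medium, starting 50% above the M21 IC50. 4.0 × 10^5 cells were exposed for 24 h. Cells were washed with PBS, chicken red blood cells added as internal standard, and fixed in ice-cold EtOH. After 1 h on ice in PBS with 1 μg/mL DAPI, phase distribution was read by flow cytometry. DMSO-treated cells served as control.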

Jurkat [5] = experiment: Cell cycle arrest in human Jurkat E6-1 cells assessed as accumulation at S phase at 8.3 uM after 24 hrs by FACS flow cytometry; assay type: functional; summary of the method: as §1
Jurkat [6] = experiment: Cell cycle arrest in human Jurkat E6-1 cells assessed as accumulation at G2/M phase at 8.3 uM after 24 hrs by FACS flow cytometry; assay type: functional; summary of the method: as §2
M21 [7] = experiment: Induction of DNA damage response in human M21 cells assessed as phosphorylation of H2AX into gammaH2AX at IC50 after 24 hrs by DAPI staining-based immunofluorescence assay; assay type: functional, cell-based
Summary of the method: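 M21 cells (1 × 10^5) on fibronectin-coated coverslips, grown 24 h, then exposed to agent for 24 h at 37 °C; 0.5% DMSO control. Fixed with 3.7% formaldehyde and permeabilized with 0.1% saponin/3% BSA. Probed with mouse anti-H2AX pS139 antibody for 2 h at room temperature. Nuclei counterstained with DAPI; nuclear γH2AX foci viewed by epifluorescence microscopy.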

Jurkat [8] = experiment: Cell cycle arrest in human Jurkat E6-1 cells assessed as accumulation at G0/G1 phase at 8.3 uM after 24 hrs by FACS flow cytometry; assay type: functional; summary of the method: as §4
Jurkat [9] = experiment: Cell cycle arrest in human Jurkat E6-1 cells assessed as accumulation at S phase at 26 uM after 24 hrs by FACS flow cytometry; assay type: functional; summary of the method: as §1
Jurkat [10] = experiment: Cell cycle arrest in human Jurkat E6-1 cells assessed as accumulation at G2/M phase at 26 uM after 24 hrs by FACS flow cytometry; assay type: functional; summary of the method: as §2
Jurkat [11] = experiment: Cell cycle arrest in human Jurkat E6-1 cells assessed as accumulation at G0/G1 phase at 26 uM after 24 hrs by FACS flow cytometry; assay type: functional; summary of the method: as §4
Jurkat [12] = experiment: Cell cycle arrest in human Jurkat E6-1 cells assessed as accumulation at G0/G1 phase at 40 uM after 24 hrs by FACS flow cytometry; assay type: functional; summary of the method: as §4
Jurkat [13] = experiment: Cell cycle arrest in human Jurkat E6-1 cells assessed as accumulation at S phase at 40 uM after 24 hrs by FACS flow cytometry; assay type: functional; summary of the method: as §1
Jurkat [14] = experiment: Cell cycle arrest in human Jurkat E6-1 cells assessed as accumulation at G2/M phase at 40 uM after 24 hrs by FACS flow cytometry; assay type: functional; summary of the method: as §2
Jurkat [15] = experiment: Cell cycle arrest in human Jurkat E6-1 cells assessed as accumulation at S phase at 14 uM after 24 hrs by FACS flow cytometry; assay type: functional; summary of the method: as §2
Jurkat [16] = experiment: Cell cycle arrest in human Jurkat E6-1 cells assessed as accumulation at G2/M phase at 14 uM after 24 hrs by FACS flow cytometry; assay type: functional; summary of the method: as §4
Jurkat [17] = experiment: Cell cycle arrest in human Jurkat E6-1 cells assessed as accumulation at G0/G1 phase at 14 uM after 24 hrs by FACS flow cytometry; assay type: functional; summary of the method: as §4
Jurkat [18] = experiment: Cell cycle arrest in human Jurkat E6-1 cells assessed as accumulation at S phase at 57 uM after 24 hrs by FACS flow cytometry; assay type: functional; summary of the method: as §1
Jurkat [19] = experiment: Cell cycle arrest in human Jurkat E6-1 cells assessed as accumulation at G2/M phase at 57 uM after 24 hrs by FACS flow cytometry; assay type: functional; summary of the method: as §2
Jurkat [20] = experiment: Cell cycle arrest in human Jurkat E6-1 cells assessed as accumulation at G0/G1 phase at 57 uM after 24 hrs by FACS flow cytometry; assay type: functional; summary of the method: as §4
Jurkat [21] = experiment: Cell cycle arrest in human Jurkat E6-1 cells assessed as accumulation at S phase at 29 uM after 24 hrs by FACS flow cytometry; assay type: functional; summary of the method: as §1
Jurkat [22] = experiment: Cell cycle arrest in human Jurkat E6-1 cells assessed as accumulation at G2/M phase at 29 uM after 24 hrs by FACS flow cytometry; assay type: functional; summary of the method: as §2
Jurkat [23] = experiment: Cell cycle arrest in human Jurkat E6-1 cells assessed as accumulation at G0/G1 phase at 29 uM after 24 hrs by FACS flow cytometry; assay type: functional; summary of the method: as §4
Jurkat [24] = experiment: Cell cycle arrest in human Jurkat E6-1 cells assessed as accumulation at S phase at 25 uM after 24 hrs by FACS flow cytometry; assay type: functional; summary of the method: as §2
Jurkat [25] = experiment: Cell cycle arrest in human Jurkat E6-1 cells assessed as accumulation at G2/M phase at 25 uM after 24 hrs by FACS flow cytometry; assay type: functional; summary of the method: as §2
Jurkat [26] = experiment: Cell cycle arrest in human Jurkat E6-1 cells assessed as accumulation at G0/G1 phase at 25 uM after 24 hrs by FACS flow cytometry; assay type: functional; summary of the method: as §4

## Cc1ccccc1OS(=O)(=O)c1cccc(NC(=O)NCCCCl)c1
Jurkat [1]
  Activity: 38%
Jurkat [2]
  Activity: 19%
HT-29
  pIC50: 4.68
M21 [3]
  pIC50: 4.54
MCF7
  pIC50: 4.57
Jurkat [4]
  Activity: 43%

## Cc1ccccc1OS(=O)(=O)c1ccc(NC(=O)NCCCCl)cc1
Jurkat [5]
  Activity: 70%
Jurkat [6]
  Activity: 10%
M21 [7]
  Activity: Active
M21 [3]
  pIC50: 4.60
MCF7
  pIC50: 4.57
Jurkat [8]
  Activity: 20%

## CCCc1ccccc1NS(=O)(=O)c1cccc(NC(=O)NCCCCl)c1
Jurkat [9]
  Activity: 43%
Jurkat [10]
  Activity: 13%
HT-29
  pIC50: 4.82
M21 [3]
  pIC50: 4.64
MCF7
  pIC50: 4.74
Jurkat [11]
  Activity: 44%

## CCNC(=O)Nc1cccc(S(=O)(=O)Oc2ccccc2C)c1
Jurkat [12]
  Activity: 25%
Jurkat [13]
  Activity: 60%
Jurkat [14]
  Activity: 15%
M21 [7]
  Activity: Active
HT-29
  pIC50: 4.36
M21 [3]
  pIC50: 4.29
MCF7
  pIC50: 4.26

## CCCc1ccccc1OS(=O)(=O)c1cccc(NC(=O)NCCCCl)c1
Jurkat [15]
  Activity: 39%
Jurkat [16]
  Activity: 9%
HT-29
  pIC50: 4.85
M21 [3]
  pIC50: 4.82
MCF7
  pIC50: 4.85
Jurkat [17]
  Activity: 52%

## O=C(NCCCCl)Nc1cccc(S(=O)(=O)Oc2ccc(O)cc2)c1
Jurkat [18]
  Activity: 48%
Jurkat [19]
  Activity: 9%
M21 [3]
  pIC50: 4.31
Jurkat [20]
  Activity: 43%

## CCCc1ccccc1NS(=O)(=O)c1ccc(NC(=O)NCCCl)cc1
Jurkat [21]
  Activity: 44%
Jurkat [22]
  Activity: 28%
HT-29
  pIC50: 4.68
M21 [3]
  pIC50: 4.54
Jurkat [23]
  Activity: 28%

## Cc1ccccc1NS(=O)(=O)c1cccc(NC(=O)NCCCCl)c1
Jurkat [24]
  Activity: 38%
Jurkat [25]
  Activity: 17%
HT-29
  pIC50: 4.38
M21 [3]
  pIC50: 4.22
MCF7
  pIC50: 4.28
Jurkat [26]
  Activity: 45%
